Results on three compounds are retold here after ChEMBL document CHEMBL4699454, “Mechanistic insights into the activation of ester prodrugs of 666-15” (Bioorg Med Chem Lett, 2020).

In general, solubility refers to the dissolved amount per volume that the medium holds. A lower solubility goes with a poorly soluble substance. One may read the GI50 as the concentration at which growth is held to half of that of the control. For orientation: IC50 means the concentration that gives 50% inhibition.

The nature of series [1]: Aqueous solubility of the compound in distilled de-ionized water. Format: physicochemical.
A further series relates to MDA-MB-231. In words: Antiproliferative activity against human MDA-MB-231 cells assessed as inhibition of cell growth incubated for 72 hrs by MTT assay. It counts as functional. In a few lines: (§1)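 MTT viability read-out after 72 h exposure of TNBC cells to increasing compound concentrations. GI50 = concentration giving 50% growth inhibition; mean ± SD from at least two independent experiments run in duplicate. Stocks of the ester prodrugs prepared in DMF, parent compound stocks in DMSO.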
In general terms: Formazan colour is commonly taken as a measure of viable cells.

Series [2] is described as follows: Ratio of GI50 for human MDA-MB-231 cells to GI50 for human MDA-MB-468 cells assessed as cell growth inhibition measured after 72 hrs by MTT assay. It counts as functional.
Series [3] is described as follows: Inhibition of CREB (unknown origin) expressed in HEK293T cells transfected with pCRE-RLuc assessed as inhibition of forskolin-induced CREB transcription activity by luciferase reporter gene assay. Format: cell-based. Particulars: Homo sapiens, HEK-293T. In a few lines: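 HEK293T cells transiently transfected with pCRE-RLuc (Renilla luciferase under CREB control), treated with graded compound concentrations, then stimulated with forskolin to raise CREB phosphorylation; luciferase signal read. IC50 = concentration halving reporter transcription; mean ± SD of at least two experiments in triplicate. Prodrug stocks in DMF, parent in DMSO.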
Background: In a reporter assay the amount or activity of a reporter protein is the signal.

A short description of series [4]: Stability of the compound in DMSO. It counts as physicochemical.
A further series deals with MDA-MB-468. In words: Antiproliferative activity against human MDA-MB-468 cells assessed as inhibition of cell growth incubated for 72 hrs by MTT assay. Format: functional. In a few lines:
as §1

Series [5] in a line: Stability of the compound in DMEM at 200 uM incubated for 5 to 30 mins in presence of 10% FBS by HPLC analysis. Particulars: time min 5-30. In a few lines: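 Compound at 200 μM incubated in DMEM with 10% FBS at 37 °C; aliquots withdrawn at various time points and analysed by HPLC, peaks assigned by comparison with authentic reference samples.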

For `Cl.NCCCOc1cc2ccccc2cc1C(=O)NCCOc1cc2ccccc2cc1C(=O)Nc1ccc(Cl)cc1O`, in series [1], the solubility was below 0.5 mg/mL.

For `NCCCOc1cc2ccccc2cc1C(=O)Oc1cc(Cl)ccc1NC(=O)c1cc2ccccc2cc1OCCN`, the GI50 in the series with MDA-MB-231 amounted to 540 nM; with MDA-MB-468, 45 nM. In addition, the “Ratio IC50” value in series [2] is 10. The half-inhibitory concentration (IC50) in series [3] was 260 nM. Moreover, the Stabilty result in series [4] is listed as “Unstable”.

As to `Cl.Cl.NCCCOc1cc2ccccc2cc1C(=O)Nc1ccc(Cl)cc1OC(=O)c1cc2ccccc2cc1OCCN`, the results for the GI50 in the series with MDA-MB-231 and in the series on MDA-MB-468 were 670 nM and 32 nM, respectively. For the same compound, the “Ratio IC50” value in series [2] was found to be 10. Further, the IC50 in series [3] stood at 250 nM. The Stabilty result in series [4] is “Unstable”. In series [1], this compound displayed a solubility above 100 mg/mL. For the same compound, in series [5], the Stability result is given as “Unstable”.
